Results pooled from the literature.
SLC6A2: Sodium-dependent noradrenaline transporter (SLC6A2, Homo sapiens, UniProt P23975)
PTPN12: Tyrosine-protein phosphatase non-receptor type 12 (PTPN12, Homo sapiens, UniProt Q05209)
NPSR1: Neuropeptide S receptor (NPSR1, Homo sapiens, UniProt Q6W5P4)
Dual specificity calcium/calmodulin-dependent 3',5'-cyclic nucleotide phosphodiesterase 1B: Dual specificity calcium/calmodulin-dependent 3',5'-cyclic nucleotide phosphodiesterase 1B (Homo sapiens, UniProt Q01064)
TPR: Trypanothione reductase (TPR, Trypanosoma cruzi, UniProt P28593)
Aldo-keto reductase family 1 member A1: Aldo-keto reductase family 1 member A1 (Rattus norvegicus, UniProt P51635)
GRM3: Metabotropic glutamate receptor 3 (GRM3, Homo sapiens, UniProt Q14832)

| Structure (SMILES) | target | read-out | action | technique | pH | setting | IC50 |
| --- | --- | --- | --- | --- | --- | --- | --- |
| c1ccc(CCC2CCN(CCCn3nnnc3C(c3ccccc3)c3ccccc3)CC2)cc1 | SLC6A2 | transporter uptake | inhibitor |  |  |  | 0.41 µM |
| CC(=O)N[C@@H](Cc1c[nH]c2ccccc12)C(=O)N[C@@H](CCC(=O)C=[N+]=[N-])C(=O)OC(C)C | Glutaminase kidney isoform, mitochondrial (GLS, Homo sapiens, UniProt O94925) | enzyme activity | inhibitor | radiometric |  |  | > 1000 µM |
| O=C(O)c1cc(O)c2c(c1)[C@H]([C@H]1c3cc(C(=O)O)cc(O)c3C(=O)c3c(O[C@@H]4O[C@H](CO)[C@@H](O)[C@H](O)[C@H]4O)cccc31)c1cccc(O[C@@H]3O[C@H](CO)[C@@H](O)[C@H](O)[C@H]3O)c1C2=O | PTPN12 | enzyme activity | inhibitor | fluorescence |  |  | 0.4 µM |
| CN1c2c(nc(N)[nH]c2=O)NC[C@@H]1CNc1ccc(C(=O)N[C@@H](CCC(=O)O)C(=O)O)cc1 | Folate receptor beta (FOLR2, Homo sapiens, UniProt P14207) | cell-free assay |  | ELISA |  |  | 0.196 µM |
| COc1cccc(C2c3c(ncn(-c4ccccc4C)c3=N)Oc3ccc4ccccc4c32)c1 (centres unmarked) | NPSR1 | cAMP | antagonist | TR-FRET |  |  | 9.72 µM |
| Clc1ccc(C(c2ccccc2)c2nnnn2CCCN2CCC(CCCc3ccccc3)CC2)cc1 (centres unmarked) | SLC6A2 | transporter uptake | inhibitor |  |  |  | 0.527 µM |
| Cc1nn2c(-c3c(C)nn(C)c3-c3ccc(C(F)(F)F)cc3)nc(CO)c2c(=O)[nH]1 | Dual specificity calcium/calmodulin-dependent 3',5'-cyclic nucleotide phosphodiesterase 1B | enzyme activity | inhibitor |  |  |  | 5.26 µM |
| CN1CCN(c2ccc(Nc3ncc4cc(C#N)c(=O)n(C5CCCC5)c4n3)cc2)CC1 | MAP kinase-interacting serine/threonine-protein kinase 2 (MKNK2, Homo sapiens, UniProt Q9HBH9) | enzyme activity | inhibitor |  |  |  | 4.41 µM |
| COc1ccc(-n2cnc3c(c2=N)C(c2cccc(OC)c2)c2c(ccc4ccccc24)O3)cc1 (centres unmarked) | NPSR1 | calcium signal | antagonist |  |  |  | 4.38 µM |
| Clc1ccc(C(c2ccccc2)c2nnnn2CCCCN2CCN(CC=Cc3ccccc3)CC2)cc1 (centres unmarked) | SLC6A2 | transporter uptake | inhibitor |  |  |  | 0.985 µM |
| COc1cccc(C2c3c(ncn(-c4ccc(F)cc4)c3=N)Oc3ccc4ccccc4c32)c1 (centres unmarked) | NPSR1 | calcium signal | antagonist |  |  |  | 3.48 µM |
| Cc1cnc(-c2ccc(-c3ccc(NC(=O)Nc4c(F)cc(F)cc4F)cc3F)c3c2C(=O)NC3)[nH]1 | Serine/threonine-protein kinase/endoribonuclease IRE2 (ERN2, Homo sapiens, UniProt Q76MJ5) | enzyme activity | inhibitor |  |  |  | 0.0148 µM |
| N=c1n(CCN2CCCCC2)c2ccccc2n1CC(O)COc1ccc(Cl)cc1Cl (centres unmarked) | TPR | enzyme activity | inhibitor |  |  |  | ≤ 10 µM |
| COc1ccc2nc(/N=C3/NC(=O)C(=Cc4ccc(O)cc4)S3)sc2c1 | Aldo-keto reductase family 1 member A1 | enzyme activity | inhibitor | absorbance | pH 7.2 |  | 1.24 µM |
| COc1cccc(C2c3c(ncn(-c4cccc(C#N)c4)c3=N)Oc3ccc4ccccc4c32)c1 (centres unmarked) | NPSR1 | calcium signal | antagonist |  |  |  | 4.38 µM |
| CCCc1ccccc1 | TPR | enzyme activity | inhibitor | absorbance |  |  | > 100 µM |
| O=C1NC(=O)/C(=C/c2ccc(OCCNc3nc4c(cnn4C4CCCC4)c(=O)[nH]3)c(F)c2)S1 | Dual specificity calcium/calmodulin-dependent 3',5'-cyclic nucleotide phosphodiesterase 1B | enzyme activity | inhibitor |  |  |  | 0.0065 µM |
| O=S(=O)(Nc1nc2cc(Cl)ccc2o1)c1cc(Cl)ccc1Cl | Fructose-1,6-bisphosphatase 1 (Mus musculus, UniProt Q9QXD6, G27P) | enzyme activity | inhibitor |  |  |  | > 100 µM |
| Cc1ccc(C(=O)Nc2ccc(S(=O)(=O)O)c3cc(S(=O)(=O)O)cc(S(=O)(=O)O)c23)cc1NC(=O)c1cccc(NC(=O)Nc2cccc(C(=O)Nc3cc(C(=O)Nc4ccc(S(=O)(=O)O)c5cc(S(=O)(=O)O)cc(S(=O)(=O)O)c45)ccc3C)c2)c1 | PTPN12 | enzyme activity | inhibitor |  |  |  | 11 µM |
| COc1ccc(-c2cc(C(N)=O)ncc2OCc2cn(C)cn2)c(F)c1 | GRM3 | ion flux | antagonist |  |  |  | > 10 µM |
| CN(C)CCCN1c2ccccc2Sc2ccc(Cl)cc21 | TPR | enzyme activity | inhibitor | absorbance |  |  | 6.32 µM |
| Nc1c(Cl)cccc1C(=O)Nc1ccccc1C(=O)O | srtA (Staphylococcus aureus, UniProt Q2FV99) | enzyme activity | inhibitor |  |  |  | 59.7 µM |
| N=c1n(CCN2CCCCC2)c2ccccc2n1CC(O)COc1ccccc1 (centres unmarked) | TPR | enzyme activity | inhibitor |  |  |  | ≤ 10 µM |
| O=C(Oc1cc(O)cc2c1C[C@@H](OC(=O)c1cc(O)c(O)c(O)c1)[C@@H](c1cc(O)c(O)c(O)c1)O2)c1cc(O)c(O)c(O)c1 | PTPN12 | enzyme activity | inhibitor | fluorescence |  |  | 0.02 µM |
| COc1ccc2nc(/N=C3/NC(=O)C(=Cc4cc(OC)c(O)c(OC)c4)S3)sc2c1 | Aldo-keto reductase family 1 member A1 | enzyme activity | inhibitor | absorbance | pH 7.2 |  | 42.1 µM |
| O=c1[nH]c(=S)n(Cc2ccc(Cl)cc2CNCC(F)(F)F)c2cc[nH]c12 | Myeloperoxidase (MPO, Homo sapiens, UniProt P05164) | enzyme activity | inhibitor |  |  |  | 0.035 µM |
| COc1ccc(-c2cc(C(N)=O)ncc2OCc2ccc(F)nc2)c(F)c1 | GRM3 | ion flux | antagonist |  |  |  | > 10 µM |

| Structure (SMILES) | target | read-out | action | technique | pH | setting | IC50 |
| --- | --- | --- | --- | --- | --- | --- | --- |
| Nc1ncnc2c1C(c1ccccc1)c1c(ccc3ccccc13)O2 (centres unmarked) | NPSR1 | cAMP | antagonist | TR-FRET |  |  | 7.72 µM |
| Clc1ccc2c(c1)N(CCCN1CCN(CCCc3ccccc3)CC1)c1ccccc1S2 | TPR | enzyme activity | inhibitor | absorbance |  |  | 0.75 µM |
| Clc1ccc(C(c2ccccc2)c2nnnn2CCCCN2CCN(CCCc3ccccc3)CC2)cc1 (centres unmarked) | SLC6A2 | transporter uptake | inhibitor |  |  |  | 0.745 µM |
| COc1ccccc1C1c2c(ncn(-c3ccccc3)c2=N)Oc2ccc3ccccc3c21 (centres unmarked) | NPSR1 | calcium signal | antagonist |  |  |  | 5.52 µM |
| COc1ccc(-c2cc(C(N)=O)ncc2OCc2ccncc2)c(F)c1 | GRM3 | ion flux | antagonist |  |  |  | > 10 µM |
| O=S1(=O)O[C@@H]2[C@H](O)[C@@H](O)[C@H](O)[C@@H](CO)[C@@H]2O1 | bglA (Thermotoga maritima, UniProt Q08638) | enzyme activity | inhibitor |  | pH 6.8 | with preincubation | > 100 µM |
| BrCCCc1ccccc1 | TPR | enzyme activity | inhibitor | absorbance |  |  | > 100 µM |
| COc1ccc2c(Oc3ccc4c(C(=O)Nc5ccccc5N)cccc4c3)ccnc2c1 | Tyrosine-protein kinase Fgr (FGR, Homo sapiens, UniProt P09769) | enzyme activity | inhibitor |  |  |  | > 0.5 µM |
| c1ccc(CCCN2CCNCC2)cc1 | TPR | enzyme activity | inhibitor | absorbance |  |  | 34.5 µM |
| Cc1ccc(C(O)Cn2c(=N)n(CCN3CCCCC3)c3ccccc32)cc1 (centres unmarked) | TPR | enzyme activity | inhibitor |  |  |  | ≤ 10 µM |
| COc1ccc(C2c3c(ncn(CCCc4ccccc4)c3=N)Oc3ccc4ccccc4c32)cc1OC (centres unmarked) | NPSR1 | calcium signal | antagonist |  |  |  | > 30 µM |
| COc1ccc(-c2cc(C(N)=O)ncc2OCc2ccnc(F)c2)c(F)c1 | GRM3 | ion flux | antagonist |  |  |  | > 10 µM |
| CO/N=C(\C(=O)N[C@@H]1C(=O)N2C(C(=O)O)=C(COC(C)=O)CS[C@H]12)c1csc(N)n1 | PTPN12 | enzyme activity | inhibitor | fluorescence |  |  | 70 µM |
| COc1cccc(C2c3c(ncn(-c4ccccc4OC)c3=N)Oc3ccc4ccccc4c32)c1 (centres unmarked) | NPSR1 | calcium signal | antagonist |  |  |  | 1.1 µM |
| CCN(CC)CCn1c(=N)n(CC(=O)c2ccc(C)cc2)c2ccccc21 | TPR | enzyme activity | inhibitor |  |  |  | ≤ 10 µM |
| COc1ccc2nc(/N=C3/NC(=O)C(=Cc4ccccc4)S3)sc2c1 | Aldo-keto reductase family 1 member A1 | enzyme activity | inhibitor | absorbance | pH 7.2 |  | > 50 µM |
| CCN(CC)C(=S)SSC(=S)N(CC)CC | PTPN12 | enzyme activity | inhibitor | fluorescence |  |  | > 500 µM |
| Fc1ccc(C(c2ccc(F)cc2)c2nnnn2CCCCN2CCN(Cc3ccccc3)CC2)cc1 | SLC6A2 | transporter uptake | inhibitor |  |  |  | 0.16 µM |
| O=P(O)(O)OC[C@H]1O[C@@](CO)(OP(=O)(O)O)[C@@H](O)[C@@H]1O | Fructose-1,6-bisphosphatase 1 (Mus musculus, UniProt Q9QXD6) | enzyme activity | inhibitor |  |  |  | 1.69 µM |
| O=C1c2ccccc2-c2cccc3cccc1c23 | PTPN12 | enzyme activity | inhibitor | fluorescence |  |  | > 150 µM |
| COc1ccc(/C=C2\SC(=Nc3nc4ccc(OC)cc4s3)NC2=O)cc1 | Aldo-keto reductase family 1 member A1 | enzyme activity | inhibitor | absorbance | pH 7.2 |  | 4.21 µM |
| Nc1nccc2cc(CNC(=O)c3cnn(Cc4ccc(Cn5ccccc5=O)cc4)c3)ccc12 | Plasma kallikrein (KLKB1, Homo sapiens, UniProt P03952) | enzyme activity | inhibitor |  |  | with preincubation | 0.00059 µM |
| Cn1ccc(COc2cnc(C(N)=O)cc2-c2ccc(F)cc2)n1 | GRM3 | ion flux | antagonist |  |  |  | > 10 µM |
| O=C1c2ccccc2C(=O)c2c(O)c(O)cc(O)c21 | PTPN12 | enzyme activity | inhibitor | fluorescence |  |  | 7 µM |
| OC1c2ccccc2CCc2ccccc21 | TPR | enzyme activity | inhibitor | absorbance |  |  | > 100 µM |
| Fc1ccc(C(c2ccc(F)cc2)c2nnnn2CCCCN2CCC(Cc3ccccc3)CC2)cc1 | SLC6A2 | transporter uptake | inhibitor |  |  |  | 0.298 µM |
